Laboratory results reported in ChEMBL document CHEMBL5344432, “Identification of a Dual Autophagy and REV-ERB Inhibitor with in Vivo Anticancer Efficacy” (J Med Chem, 2024).
≈ marks a conversion by molar mass, not a printed value.

What was measured:
[1] = Aqueous kinetic solubility of the compound in PBS at pH 7.4 at 250 uM incubated for 24 hrs by UPLC/MS analysis; type: physicochemical; conditions: read-out: Kinetic_solubility
In short: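 Kinetic solubility measured in phosphate-buffered saline, pH 7.4. Mean of at least two independent experiments, each run in two technical replicates.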

[2] = Metabolic stability in mouse liver microsomes assessed as parent compound remaining preincubated for 15 mins followed by NADPH addition and measured after 1 hr by LC-MS/MS analysis; type: ADME, Microsome; conditions: time 75 min, read-out: Stability
In short: (§1)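 Microsomal stability assessed in mouse, human, rat or dog liver microsomes with NADPH cofactor. Half-life and percent parent remaining at 60 and 120 min reported. Mean of at least two independent experiments, each in two technical replicates.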

[3] = Metabolic stability in human liver microsomes assessed as percent compound remaining preincubated for 15 mins followed by UDPGA addition and measured after 2 hrs by LC-MS/MS analysis
[4] = Metabolic stability in mouse liver microsomes assessed as half life preincubated for 15 mins followed by UDPGA addition and measured after 2 hrs by LC-MS/MS analysis; type: ADME, Microsome; conditions: time 135 min
In short: (§2)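 Mouse and human liver microsomes incubated with UDPGA cofactor. Half-life and percent parent remaining at 120 min reported. Mean of at least two independent experiments, each in two technical replicates.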

[5] = Metabolic stability in mouse liver microsomes assessed as parent compound remaining preincubated for 15 mins followed by NADPH addition and measured after 2 hrs by LC-MS/MS analysis; type: ADME, Microsome; conditions: time 135 min, read-out: Stability; in short: as §1
[6] = Metabolic stability in mouse liver microsomes assessed as half life preincubated for 15 mins followed by NADPH addition and measured after 1 to 2 hrs by LC-MS/MS analysis; type: ADME, Microsome; conditions: time 75-135 min; for half-life: liver microsomes; for t1/2: microsomes; in short: as §1
[7] = Metabolic stability in human liver microsomes assessed as half life preincubated for 15 mins followed by NADPH addition and measured after 1 to 2 hrs by LC-MS/MS analysis; type: ADME, Microsome; conditions: time 75-135 min; for half-life: liver microsomes; in short: as §1
[8] = Metabolic stability in human liver microsomes assessed as parent compound remaining preincubated for 15 mins followed by UDPGA addition and measured after 2 hrs by LC-MS/MS analysis; type: ADME, Microsome; conditions: time 135 min, read-out: Stability; in short: as §2
[9] = Metabolic stability in mouse liver microsomes assessed as half-life preincubated for 15 mins followed by UDPGA addition and measured after 2 hrs by LC-MS/MS analysis
[10] = Metabolic stability in human liver microsomes assessed as parent compound remaining preincubated for 15 mins followed by NADPH addition and measured after 1 hr by LC-MS/MS analysis; type: ADME, Microsome; conditions: time 75 min, read-out: Stability; in short: as §1
[11] = (§3) Cytotoxicity against HMECs; type: toxicity, cell-based, HMEC; conditions: human, HMEC cells
In short: (§4)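 BT-474 breast cancer cells and nontumorigenic HMECs treated 48 h with concentrations up to 30 μM. CC50 derived from concentration–response viability plots. Values >30 μM assigned when viability fell by less than 50% of vehicle at 30 μM. Mean ± SEM, n ≥ 3.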

[12] = Metabolic stability in human liver microsomes assessed as parent compound remaining preincubated for 15 mins followed by NADPH addition and measured after 2 hrs by LC-MS/MS analysis; type: ADME, Microsome; conditions: time 135 min, read-out: Stability; in short: as §1
[13] = test system: BT-474; experiment: Cytotoxicity against human BT-474 cells; type: functional; in short: as §4
[14] = test system: HMEC; experiment: as §3; type: toxicity, cell-based; conditions: human, hmec; in short: as §4

Row | SMILES | solubility kinetic at 24 h, 250 µM [1] [µM] | remaining at 1 h [2] [%] | percent compound remaining at 2 h [3] [%] | half-life [4] [h] | remaining at 2 h [5] [%] | half-life [6] [h] | half-life [7] [h] | remaining at 2 h [8] [%] | t1/2 at 2 h [9] [h] | remaining at 1 h [10] [%] | CC50 [11] [µM] | remaining at 2 h [12] [%] | CC50 [13] [µM] | t1/2 [6] [h] | CC50 [14] [µM] | t1/2 ([7]; microsomes) [h]
1 | Fc1ccc(C2(NCc3cccc(CC4CCNCC4)c3)CCCC2)cc1 | 248 (≈ 90.9 µg/mL) | 85 | 95 | > 2 | 71 | > 2 | > 2 | 95 | > 2 | 80 | > 30 | 62 | 2.74 |  |  | 
2 | CN1CCC(Cc2cccc(CNC3(c4ccc(F)c(O)c4)CCCC3)c2)CC1 | > 250 | 80 | 95 | > 2 | 63 | > 2 | > 2 | > 95 | > 2 | 84 | > 30 | 71 | 11.7 |  |  | 
3 | CN1CCC(Cc2cccc(CNC3(c4ccc(F)cc4Cl)CCCC3)c2)CC1 | 220 (≈ 91.3 µg/mL) |  |  |  |  |  |  |  |  |  |  |  | 4.25 | 0.183 | 21 | 
4 | CN1CC(Cc2cccc(CNC3(c4ccc(F)cc4)CCCC3)c2)C1 | > 250 | 63 |  |  |  | > 1 |  |  |  |  | > 30 |  | 13.4 |  |  | 
5 | CN1CCC(Cc2cccc(CNC3(c4ccc(F)c(Cl)c4)CCCC3)c2)CC1 | 249 (≈ 103 µg/mL) | 53 |  |  |  | > 1 |  |  |  |  |  |  | 3.61 |  | 21.9 | 
6 | CN1CCC(Cc2cccc(CNC3(c4ccc(F)c(F)c4)CCCC3)c2)CC1 | 245 (≈ 97.6 µg/mL) | 56 |  | > 2 | 31 |  | > 2 | > 95 | > 2 | 75 | > 30 | 53 | 5.1 | 1.17 |  | 
7 | CN1CCC(Cc2cc(CNC3(c4ccc(F)c(F)c4)CCCC3)ccc2F)CC1 | 231 (≈ 96.2 µg/mL) | 48 |  |  | 21 |  | > 2 |  |  | 77 | > 30 | 56 | 3.52 | 0.967 |  | 
8 | COc1cc(F)ccc1C1(NCc2ccc(F)c(CC3CCN(C)CC3)c2)CCCC1 | > 250 | 55 |  | > 2 | 31 |  | > 2 | 95 | > 2 | 75 | > 30 | 58 | 6.88 | 1.15 |  | 
9 | CN1CCC(Cc2cccc(CNC3(c4ccc(F)cc4F)CCCC3)c2)CC1 | 209 (≈ 83.3 µg/mL) | 19 |  |  | 5 | < 0.5 |  |  |  |  | > 30 |  | 7.83 |  |  | 
10 | CN1CCC(Cc2cccc(CNC3(c4ccc(F)cc4O)CCCC3)c2)CC1 | 27 (≈ 10.7 µg/mL) | 34 |  | > 2 | 13 |  |  | > 95 | > 2 |  | > 30 |  | > 30 | 0.7 |  | 
11 | CN1CCC(Cc2cccc(CNC3(c4ccc(F)cc4)CCCC3)c2)CC1(C)C (racemic) | 239 (≈ 97.7 µg/mL) | 58 |  |  |  | > 1 |  |  |  |  | > 30 |  | 6.46 |  |  | 
12 | COc1cc(F)ccc1C1(NCc2cccc(CC3CCN(C)CC3)c2)CCCC1 | 247 (≈ 101 µg/mL) | 64 |  | > 2 | 42 |  |  | > 95 | > 2 | 70 | > 30 | 50 | 6.99 | 1.63 |  | 1.53
13 | CN1CCC(Cc2cccc(CNC3(c4ccc(F)cc4)CCCC3)c2)C(F)(F)C1 (racemic) | 41 (≈ 17.1 µg/mL) |  |  |  |  | < 0.0833 |  |  |  |  | > 30 |  | 21.9 |  |  | 
14 | CN1CCC(Cc2ccc(F)c(CNC3(c4ccc(F)cc4)CCCC3)c2)CC1 | 246 (≈ 98 µg/mL) | 68 | 95 | > 2 | 46 |  | > 2 | 95 | > 2 | 75 | > 30 | 53 | 5.45 | 1.78 |  | 
15 | CN1CCC(Cc2cc(CNC3(c4ccc(F)cc4)CCCC3)ccc2O)CC1 | > 250 | 61 | 95 | > 2 | 43 |  | > 2 | 95 | > 2 | 83 | > 30 | 63 | 5.1 | 1.45 |  | 
16 | CN1CCC(Cc2cc(CNC3(c4ccc(F)cc4)CCCC3)ccc2F)CC1 | > 250 | 60 | 95 | > 2 | 39 |  | > 2 | 95 | > 2 | 84 | > 30 | 71 | 5.89 | 1.52 |  | 
17 | COc1cc(C2(NCc3cccc(CC4CCN(C)CC4)c3)CCCC2)ccc1F | 219 (≈ 89.9 µg/mL) | 62 |  | > 2 | 40 |  | > 2 | > 95 | > 2 | 80 | > 30 | 55 | 3.65 | 1.52 |  | 
18 | CN1CCC(Cc2ccc(O)c(CNC3(c4ccc(F)cc4)CCCC3)c2)CC1 | 246 (≈ 97.6 µg/mL) |  | 95 | > 2 |  |  | > 2 | 95 | > 2 | 74 | > 30 | 54 | 7.03 | 1.37 |  | 
